Activity calls are given as the source filed them. The rule behind the calls is not given here.
What was measured:
[1] = biological target: E3 ubiquitin-protein ligase Mdm2 (Homo sapiens, UniProt Q00987); experiment: Induction of MDM2 degradation in human RS4:11 cells assessed as downregulation of MDM2 at 1 to 30 nM after 2 hrs by Western blot analysis; assay type: cell-based
Summary of the method: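 Western blots of MDM2 and p53 protein were run on RS4;11 cells (wild-type p53) in RPMI 1640 with 10% FBS. 2×10^6 cells/well were treated at the indicated concentrations for 1 h or 2 h. Lysis was in ice-cold buffer with protease inhibitor, followed by probing with specific antibodies.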

[2] = biological target: Cellular tumor antigen p53 (Homo sapiens) (UniProt P04637); experiment: Activation of p53 in human RS4:11 cells assessed as increase in BAX mRNA expression at 3 nM after 1 to 2 hrs by qRT-PCR analysis; assay type: cell-based
Summary of the method: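 RS4;11 cells (RPMI 1640, 10% FBS, 37 °C, 5% CO2) treated with 3 nM or 10 nM compound; total RNA extracted and mRNA of p53 targets MDM2, CDKN1A, PUMA and BAX quantified by qRT-PCR. Mean ± standard error from at least three independent experiments.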

MDA-MB-468 = experiment: Antiproliferative activity against human MDA-MB-468 cells assessed as cell growth inhibition after 4 days in presence of control siRNA for 3 days followed by compound treatment by WST-8 assay; assay type: functional, cell-based
[3] = biological target: T1, Protein cereblon/Eukaryotic peptide chain release factor GTP-binding subunit ERF3A/DNA damage-binding protein 1/Cullin-4A (Homo sapiens) (UniProt Q96SW2+Q16531+Q13619+P15170); experiment: Protac activity at GSPT1/CUL4/DDB1/CRBN in human RS4:11 cells expressing wild type p53 assessed as decrease in GSPT1 protein level after 2 hrs by Western blot analysis; assay type: cell-based
Summary of the method: (§1)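 RS4;11 (wild-type p53) or RS4;11/IRMI-2 (MDM2 inhibitor-resistant derivative, mutant p53) cells kept in RPMI 1640 with 10% FBS at 37 °C, 5% CO₂. 2×10^6 cells/well treated at the indicated concentrations and times, then lysed in ice-cold lysis buffer with protease inhibitor. GSPT1 detected by Western blot with a specific antibody.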

RS4-11 = experiment: Antiproliferative activity against human RS4:11 cells expressing wild type p53 assessed as MDM2-independent cell growth inhibition after 4 days by WST-8 assay; assay type: functional, cell-based; conditions: RS4-11, 96 h
Summary of the method: (§2)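 Leukemia cells seeded at 10000–20000 cells/well, breast cancer lines at 5000–10000 cells/well. Serially diluted compound added, then 4 days at 37 °C, 5% CO2. Growth read with WST-8 reagent after at least 1 h, absorbance at 450 nm. RS4;11, MOLM-13 and breast lines were grown in RPMI 1640; MV-4-11 and HL-60 in IMDM; all with 10% FBS. Mean ± SE, at least three independent experiments.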

[4] = biological target: T2, Protein cereblon/Eukaryotic peptide chain release factor GTP-binding subunit ERF3A (Homo sapiens) (UniProt Q96SW2+P15170); experiment: Inhibition of cereblon binding with GSPT1 human MDA-MB-468 cells assessed as decrease in GSPT1 degradation at 0.1 uM after 2 hrs in presence of 30 uM lenalidomide by Western blot analysis; assay type: cell-based
Summary of the method: (§3)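 MDA-MB-231 or MDA-MB-468 cells were treated 2 h with or without 30 μM lenalidomide to block cereblon binding. GSPT1 protein level was then assessed by Western blotting.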

[5] = biological target: T1, Protein cereblon/Eukaryotic peptide chain release factor GTP-binding subunit ERF3A/DNA damage-binding protein 1/Cullin-4A (Homo sapiens); experiment: Protac activity at GSPT1/CUL4/DDB1/CRBN in human RS4:11 cells expressing wild type p53 assessed as effect on GSPT1 mRNA level after 3 hrs by qRT-PCR analysis; assay type: cell-based
Summary of the method: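 Total RNA taken from treated cells at the indicated time points. RNA concentration measured on a plate reader. GSPT1 mRNA quantified by qRT-PCR. Data are mean ± standard error from at least three independent experiments.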

[6] = Antiproliferative activity against human RS4:11/IRMI-2 cells harboring p53 hotspot mutation Y236H/R249G assessed as cell growth inhibition after 4 days by WST-8 assay; assay type: functional, cell-based; conditions: RS4-11, 96 h; summary of the method: as §2
[7] = biological target: T1, Protein cereblon/Eukaryotic peptide chain release factor GTP-binding subunit ERF3A/DNA damage-binding protein 1/Cullin-4A (Homo sapiens); experiment: Protac activity at GSPT1/CUL4/DDB1/CRBN in human RS4:11/IRMI-2 cells harboring p53 hotspot mutation Y236H/R249G assessed as decrease in GSPT1 protein level after 2 hrs by Western blot analysis; assay type: cell-based; summary of the method: as §1
MV4-11 = experiment: Antiproliferative activity against human MV4-11 cells expressing wild type p53 assessed as cell growth inhibition after 4 days by WST-8 assay; assay type: functional, cell-based; conditions: MV4-11, 96 h; summary of the method: as §2
MDA-MB-231 [8] = experiment: Antiproliferative activity against human MDA-MB-231 cells assessed as cell growth inhibition after 4 days in presence of control siRNA for 2 days followed by compound treatment by WST-8 assay; assay type: functional, cell-based
Summary of the method: (§4)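 MDA-MB-231 or MDA-MB-468 cells transfected for 2 days using Lipofectamine RNAiMAX with MDM2 siRNA, one of two CRBN siRNAs, or non-targeting control siRNA. Compound then added and growth read by WST-8 at 450 nm.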

[9] = biological target: T1, Protein cereblon/Eukaryotic peptide chain release factor GTP-binding subunit ERF3A/DNA damage-binding protein 1/Cullin-4A (Homo sapiens); experiment: Protac activity at GSPT1/CUL4/DDB1/CRBN in human RS4:11 cells expressing wild type p53 assessed as decrease in GSPT1 protein level measured upto 24 hrs by Western blot analysis; assay type: cell-based; summary of the method: as §1
MOLM-13 = experiment: Antiproliferative activity against human MOLM13 cells expressing wild type p53 assessed as cell growth inhibition after 4 days by WST-8 assay; assay type: functional, cell-based; conditions: MOLM-13, 96 h; summary of the method: as §2
MDA-MB-231 [10] = experiment: Antiproliferative activity against human MDA-MB-231 cells transfected with CRBN siRNA LQ-021086-11-0002 assessed as cell growth inhibition after 4 days by WST-8 assay; assay type: functional, cell-based; conditions: MDA-MB-231, 96 h; summary of the method: as §4
MDA-MB-231 [11] = experiment: Antiproliferative activity against human MDA-MB-231 cells transfected with MDM2 siRNA assessed as cell growth inhibition after 4 days by WST-8 assay; assay type: functional, cell-based; conditions: MDA-MB-231, 96 h; summary of the method: as §4
[12] = biological target: T2, Protein cereblon/Eukaryotic peptide chain release factor GTP-binding subunit ERF3A (Homo sapiens); experiment: Inhibition of cereblon binding with GSPT1 in human MDA-MB-231 cells assessed as decrease in GSPT1 degradation at 0.1 uM after 2 hrs in presence of 30 uM lenalidomide by Western blot analysis; assay type: cell-based; summary of the method: as §3
[13] = biological target: T1, Protein cereblon/Eukaryotic peptide chain release factor GTP-binding subunit ERF3A/DNA damage-binding protein 1/Cullin-4A (Homo sapiens); experiment: Protac activity at GSPT1/CUL4/DDB1/CRBN in human RS4:11 cells expressing wild type p53 assessed as decrease in GSPT1 protein level at 10 nM by Western blot analysis; assay type: cell-based; conditions: TDE = time-dependent effect; summary of the method: as §1
[14] = biological target: Eukaryotic peptide chain release factor GTP-binding subunit ERF3A (Homo sapiens, UniProt P15170); experiment: Induction of GSPT1 degradation in human RS4:11 cells measured after 24 hrs by Western blot analysis; assay type: cell-based
[15] = biological target: T1, Protein cereblon/Eukaryotic peptide chain release factor GTP-binding subunit ERF3A/DNA damage-binding protein 1/Cullin-4A (Homo sapiens); experiment: Protac activity at GSPT1/CUL4/DDB1/CRBN in human RS4:11/IRMI-2 cells harboring p53 hotspot mutation Y236H/R249G assessed as decrease in GSPT1 protein level by measuring fold change of protein level before and after treatment at 0.1 uM measured after 3 hrs relative to control

T1 sequence (P15170 whole entry, looked up): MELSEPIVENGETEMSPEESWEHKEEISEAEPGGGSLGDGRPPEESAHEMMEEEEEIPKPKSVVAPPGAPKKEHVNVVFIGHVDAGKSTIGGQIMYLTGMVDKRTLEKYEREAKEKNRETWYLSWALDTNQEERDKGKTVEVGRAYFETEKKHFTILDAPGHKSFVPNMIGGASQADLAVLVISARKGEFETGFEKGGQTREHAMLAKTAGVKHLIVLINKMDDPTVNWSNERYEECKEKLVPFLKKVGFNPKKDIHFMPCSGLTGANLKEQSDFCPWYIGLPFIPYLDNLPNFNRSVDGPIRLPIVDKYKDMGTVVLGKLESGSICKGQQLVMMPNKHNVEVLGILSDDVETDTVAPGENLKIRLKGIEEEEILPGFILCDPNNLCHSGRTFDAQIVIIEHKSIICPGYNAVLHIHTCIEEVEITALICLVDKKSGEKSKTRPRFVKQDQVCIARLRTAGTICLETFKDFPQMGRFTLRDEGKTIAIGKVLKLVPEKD
T1 sequence (Q13619 whole entry, looked up): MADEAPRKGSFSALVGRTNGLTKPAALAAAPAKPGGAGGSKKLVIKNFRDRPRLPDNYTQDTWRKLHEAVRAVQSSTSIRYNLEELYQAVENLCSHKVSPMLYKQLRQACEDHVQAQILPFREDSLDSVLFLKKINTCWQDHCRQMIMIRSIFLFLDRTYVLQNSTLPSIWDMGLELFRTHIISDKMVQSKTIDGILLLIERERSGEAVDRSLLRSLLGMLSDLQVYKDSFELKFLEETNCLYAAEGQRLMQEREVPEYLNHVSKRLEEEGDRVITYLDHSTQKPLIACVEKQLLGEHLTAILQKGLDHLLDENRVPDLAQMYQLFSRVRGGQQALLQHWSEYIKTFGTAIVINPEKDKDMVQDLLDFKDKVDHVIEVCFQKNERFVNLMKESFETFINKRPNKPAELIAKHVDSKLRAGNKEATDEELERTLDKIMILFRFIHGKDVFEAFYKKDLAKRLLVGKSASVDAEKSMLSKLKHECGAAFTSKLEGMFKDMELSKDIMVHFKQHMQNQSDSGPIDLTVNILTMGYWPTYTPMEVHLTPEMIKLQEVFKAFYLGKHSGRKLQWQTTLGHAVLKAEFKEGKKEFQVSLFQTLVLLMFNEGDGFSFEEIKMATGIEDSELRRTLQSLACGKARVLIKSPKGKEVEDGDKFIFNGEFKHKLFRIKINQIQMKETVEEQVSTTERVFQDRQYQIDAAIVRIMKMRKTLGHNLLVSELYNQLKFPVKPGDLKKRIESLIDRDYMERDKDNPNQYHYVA
T1 sequence (Q16531 whole entry, looked up): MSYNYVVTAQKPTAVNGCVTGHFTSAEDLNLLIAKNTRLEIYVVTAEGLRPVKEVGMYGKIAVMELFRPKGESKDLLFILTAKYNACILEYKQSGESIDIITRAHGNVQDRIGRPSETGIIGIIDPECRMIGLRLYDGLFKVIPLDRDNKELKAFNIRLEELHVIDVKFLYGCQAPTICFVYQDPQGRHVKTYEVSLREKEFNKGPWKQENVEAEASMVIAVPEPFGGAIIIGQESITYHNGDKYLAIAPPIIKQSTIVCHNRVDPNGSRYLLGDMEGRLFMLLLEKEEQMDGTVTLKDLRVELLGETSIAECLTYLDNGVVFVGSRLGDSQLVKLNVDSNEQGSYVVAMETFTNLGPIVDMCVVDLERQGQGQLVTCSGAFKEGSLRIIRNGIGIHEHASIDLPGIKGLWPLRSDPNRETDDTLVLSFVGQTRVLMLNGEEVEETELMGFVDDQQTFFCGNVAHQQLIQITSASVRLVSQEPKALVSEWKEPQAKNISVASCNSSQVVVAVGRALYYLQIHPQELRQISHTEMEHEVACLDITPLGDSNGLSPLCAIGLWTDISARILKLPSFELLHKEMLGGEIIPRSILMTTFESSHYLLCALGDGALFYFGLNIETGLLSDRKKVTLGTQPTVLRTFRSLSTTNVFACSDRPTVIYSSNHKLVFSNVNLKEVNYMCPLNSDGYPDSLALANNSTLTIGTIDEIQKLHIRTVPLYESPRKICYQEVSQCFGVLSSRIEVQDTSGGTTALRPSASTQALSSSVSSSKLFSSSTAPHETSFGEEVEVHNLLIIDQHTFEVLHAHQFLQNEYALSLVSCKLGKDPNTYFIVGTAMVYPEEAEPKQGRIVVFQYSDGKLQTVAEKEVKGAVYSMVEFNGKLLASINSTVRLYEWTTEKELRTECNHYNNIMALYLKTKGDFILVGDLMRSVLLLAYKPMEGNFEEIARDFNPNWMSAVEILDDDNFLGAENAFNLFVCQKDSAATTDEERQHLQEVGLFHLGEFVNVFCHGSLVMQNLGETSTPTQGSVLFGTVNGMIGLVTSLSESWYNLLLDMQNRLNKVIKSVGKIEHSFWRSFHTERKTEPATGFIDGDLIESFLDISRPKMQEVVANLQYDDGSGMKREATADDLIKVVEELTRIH
T1 sequence (Q96SW2 whole entry, looked up): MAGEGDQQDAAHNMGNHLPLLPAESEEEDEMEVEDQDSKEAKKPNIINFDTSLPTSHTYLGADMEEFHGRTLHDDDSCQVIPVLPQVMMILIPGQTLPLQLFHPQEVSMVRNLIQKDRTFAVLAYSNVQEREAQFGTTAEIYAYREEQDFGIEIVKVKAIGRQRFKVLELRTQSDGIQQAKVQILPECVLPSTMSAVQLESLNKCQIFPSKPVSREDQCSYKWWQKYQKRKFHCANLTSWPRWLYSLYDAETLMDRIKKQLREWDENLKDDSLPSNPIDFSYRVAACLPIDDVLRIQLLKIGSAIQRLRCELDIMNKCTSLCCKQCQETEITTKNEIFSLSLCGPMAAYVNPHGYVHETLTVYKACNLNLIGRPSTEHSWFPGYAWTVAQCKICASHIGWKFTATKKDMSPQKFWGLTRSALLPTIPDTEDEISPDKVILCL
T2 sequence (P15170 whole entry, looked up): as the sequence (P15170 whole entry, looked up) above
T2 sequence (Q96SW2 whole entry, looked up): as the sequence (Q96SW2 whole entry, looked up) above
Sequence of E3 ubiquitin-protein ligase Mdm2 (Q00987 whole entry, looked up): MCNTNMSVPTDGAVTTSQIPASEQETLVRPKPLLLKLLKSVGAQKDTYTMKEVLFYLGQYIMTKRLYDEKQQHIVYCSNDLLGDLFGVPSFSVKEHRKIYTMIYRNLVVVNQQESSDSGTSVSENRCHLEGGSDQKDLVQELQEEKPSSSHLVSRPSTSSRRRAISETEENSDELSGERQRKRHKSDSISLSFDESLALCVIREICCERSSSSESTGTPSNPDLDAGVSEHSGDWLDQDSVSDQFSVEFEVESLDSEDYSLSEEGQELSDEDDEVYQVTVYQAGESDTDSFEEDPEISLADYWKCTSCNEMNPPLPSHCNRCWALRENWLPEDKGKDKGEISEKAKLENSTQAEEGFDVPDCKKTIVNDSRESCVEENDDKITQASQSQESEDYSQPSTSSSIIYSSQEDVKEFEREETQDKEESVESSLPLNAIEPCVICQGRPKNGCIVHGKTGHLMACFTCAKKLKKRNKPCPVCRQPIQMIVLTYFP
Sequence of Eukaryotic peptide chain release factor GTP-binding subunit ERF3A (P15170 whole entry): as the sequence (P15170 whole entry, looked up) above
Sequence of Cellular tumor antigen p53 (Homo sapiens) (P04637 whole entry, looked up): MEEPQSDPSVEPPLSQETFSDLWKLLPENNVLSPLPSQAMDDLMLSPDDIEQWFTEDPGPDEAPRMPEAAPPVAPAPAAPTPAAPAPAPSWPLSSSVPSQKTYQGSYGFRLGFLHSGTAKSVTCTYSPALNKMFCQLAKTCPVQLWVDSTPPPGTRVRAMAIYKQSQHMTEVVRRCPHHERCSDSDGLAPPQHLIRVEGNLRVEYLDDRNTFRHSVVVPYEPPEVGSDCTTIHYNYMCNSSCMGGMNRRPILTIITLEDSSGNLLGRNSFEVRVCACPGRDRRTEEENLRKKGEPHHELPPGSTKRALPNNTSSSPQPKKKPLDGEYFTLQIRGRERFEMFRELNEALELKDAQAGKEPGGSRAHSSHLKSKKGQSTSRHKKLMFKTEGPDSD

For `O=C1CCC(N2Cc3c(CCCCCNC(=O)[C@@H]4NC5(CCCCC5)[C@@]5(C(=O)Nc6cc(Cl)ccc65)[C@H]4c4cccc(Cl)c4F)cccc3C2=O)C(=O)N1` (some centres undefined), the Activity [1] was “Active”, the Activity [2] was “inactive” and the IC50 (MDA-MB-468) was 0.062 µM. For the same compound, the Activity [3] was “Active”, the IC50 (RS4-11) was 0.0023 µM and the inhibition [4] was “Active”. The Activity [5] was “inactive”, the IC50 [6] was 0.0034 µM and the Activity [7] was “Active”. For the same compound, the IC50 (MV4-11) was 0.0079 µM, the IC50 (MDA-MB-231 [8]) was 0.0289 µM and the Activity [9] was “Dose-dependent effect”. The IC50 (MOLM-13) was 0.0246 µM, the IC50 (MDA-MB-231 [10]) was > 3 µM and the IC50 (MDA-MB-231 [11]) was 0.0193 µM. The inhibition [12] was “Active”, the Activity [13] was “Tde” and the DC50 [14] was 0.0013 µM. It also gave a fold change [15] of 3.7.

From ChEMBL document CHEMBL4321819, “Simple Structural Modifications Converting a Bona fide MDM2 PROTAC Degrader into a Molecular Glue Molecule: A Cautionary Tale in the Design of PROTAC Degraders” (J Med Chem, 2019)
